Source: PubChem
Biofilm kill mix – mixture kills Candida albicans biofilm cells; AID 1242; C. albicans biofilm persisters + clotrimazole, fluorescence viability; primary screen in compound mixtures of four per well; 120,000 compounds, 0.02% hits; inhibition, % at 7.6 µM;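 active = inhibition above 30.3% in the primary screen of four-compound pools, then above 30% when the compound was retested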;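 also: compounds exposed to preformed 24 h biofilms for 48 h; 0% = untreated biofilm control and 100% = clotrimazole plus chlorhexidine kill blank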
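Test system: C. albicans biofilms. Buffer or medium: RPMI/MOPS medium, pH 7.0. Timing: 48 h compound exposure at 37 °C. Technique: Alamar Blue fluorescence. Evaluation: percent inhibition of biofilm viability.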
Pf gametocyte – kills late stage P. falciparum gametocytes; P. falciparum stage V gametocytes, ATP luminescence, 24 h; inhibition, % at 10.9 µM; 150,000 compounds, 0.065% hits;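 active = inhibition above the mean plus 3 SD of compounds within the control limits, set per campaign, cut at about 38% in these data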;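 also: 0% = DMSO wells and 100% = medium only without gametocytes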
An asterisk follows results filed as active. Only some compounds are listed: those with a hit (about 0.073% of all), similar ones and a draw of the others.

Screening CC(C)C[C@@H](CN1C(=O)C(=O)NC[C@@H]1CC(C)C)NC(=O)Cc1ccccc1 returned Pf gametocyte -30.
`CCOC(=O)[C@H]1[C@H]2COc3cc(OC)ccc3[C@@H]2N2C(=O)c3cc(C)ccc3NC(=O)[C@@]12C` gave Pf gametocyte -14.
For Cc1ccccc1-n1nc(C)c2c(C(=O)NN)cc(-c3ccncc3)nc21 the results were Biofilm kill mix 6 and Pf gametocyte -10.
COc1ccc(/C(C)=N/NC(=S)NCCc2ccccc2)cc1 was read as Biofilm kill mix 10 and Pf gametocyte 39*.
Screening COc1ccc(C(=NNc2ccccc2C(=O)O)c2ccc(OC)cc2)cc1 returned Biofilm kill mix 14 and Pf gametocyte 53*.
For COc1ccc(C(=O)Nc2ccccc2C(=O)Nc2ccc(C(=O)O)cc2)cc1 the results were Pf gametocyte -14.
`CC(=O)/C(N=Nc1c(C)n(C)n(-c2ccccc2)c1=O)=C(\C)O` gave Biofilm kill mix -10 and Pf gametocyte -18.
`COc1ccc(CNC(=S)N/N=C(\C)c2ccc(OC)cc2)cc1` gave Biofilm kill mix 28 and Pf gametocyte 5.
`COc1cc2c(cc1OC)C(c1ccccc1Cl)N(C)CC2` (centres undefined) gave Pf gametocyte -6.
CC1(C)CC(=O)C(N=Nc2cccc(S(=O)(=O)N3CCOCC3)c2)=C(O)C1 was read as Biofilm kill mix 2 and Pf gametocyte -9.
Screening CCOC(=O)/C(C#N)=C\c1cccnc1 returned Biofilm kill mix 10 and Pf gametocyte -30.
`O=C(c1ccc(S(=O)(=O)c2ccccc2Cl)c([N+](=O)[O-])c1)N1CCCCCC1` gave Biofilm kill mix 21 and Pf gametocyte -3.
Screening CC1CCN(S(=O)(=O)c2ccc(N=NC3=C(O)CC(C)(C)CC3=O)cc2)CC1 returned Biofilm kill mix 9 and Pf gametocyte 44*.
Cc1nc2sccn2c(=O)c1Br was read as Biofilm kill mix 7.
Screening Cc1ccc(N2C(=S)SC3CS(=O)(=O)CC32)cc1 (centres undefined) returned Biofilm kill mix 10 and Pf gametocyte 38*.
O=c1c2ccccc2cnn1-c1nc2ccccc2[nH]1 was read as Biofilm kill mix 15 and Pf gametocyte 47*.
For O=Cc1ccc(OC2OCCOC2Oc2ccc(C=O)cc2)cc1 (centres undefined) the results were Biofilm kill mix 7 and Pf gametocyte 19.
`CCOc1ccc(S(=O)(=O)N2CCCC2)cc1` gave Pf gametocyte 40*.
`CCn1nnnc1SCC(=O)c1cc(Cl)ccc1OC` gave Biofilm kill mix 24 and Pf gametocyte 12.
Screening CCN(CC)C(=O)COc1ccc(S(=O)(=O)N2CCCC2)cc1 returned Pf gametocyte -4.
For C/C(=N\NC(=O)CN1CCN(S(=O)(=O)c2ccc(C)cc2)CC1)c1ccc(O)cc1 the results were Biofilm kill mix 16 and Pf gametocyte 23.
For c1cc(-c2cc3cc(N4CCOCC4)ccc3o2)cs1 the results were Pf gametocyte -26.
For COc1cc(/C=N/NC(=O)CSc2cc(C)c(Br)cc2C)ccc1O the results were Pf gametocyte 15.
Screening Cc1ccc(CC(=O)O/N=C(\N)Cc2ccc([N+](=O)[O-])cc2)cc1 returned Biofilm kill mix 13 and Pf gametocyte 29.
For COc1ccc(CCN(C)CCCN2CC(c3ccccc3)CC2=O)cc1OC (centres undefined) the results were Biofilm kill mix 4 and Pf gametocyte 42*.
Screening O=C(CSc1nnc2ccc(-c3ccccn3)nn12)N1CCCC1 returned Pf gametocyte 12.
`CC(C)(C)OC(=O)COc1cc(F)ccc1[N+](=O)[O-]` gave Pf gametocyte -26.
For Cc1ccc(N2C(=O)N(c3ccc(C)cc3)C3CS(=O)(=O)CC32)cc1 (centres undefined) the results were Biofilm kill mix 13 and Pf gametocyte 23.
`COc1ccc(OC)c(C2=NOC(C(=O)Nc3cc(C)on3)C2)c1` (centres undefined) gave Biofilm kill mix 13 and Pf gametocyte 33.
For COc1ccc(Cl)cc1C(=O)CSc1nnnn1C1CCCCC1 the results were Pf gametocyte 43*.
`CCOC(=O)C(C#N)C(c1cccnc1)c1c(C)[nH][nH]c1=O` (centres undefined) gave Pf gametocyte 40*.
N/C(Cc1ccc([N+](=O)[O-])cc1)=N\OC(=O)CC1CCCCC1 was read as Biofilm kill mix 5 and Pf gametocyte 59*.
O=C(CN1C(=O)C(=O)N(C2CCCC2)C1=O)Nc1ccc(N2CCOCC2)cc1 was read as Biofilm kill mix 20 and Pf gametocyte -9.
Screening Cc1cc(C)nc(NC(=NCCc2c[nH]c3ccccc23)NC(=O)C(C)(C)C)n1 returned Biofilm kill mix 35 and Pf gametocyte 10.
For Cc1nn(-c2ccccc2)c2nc(-c3ccncc3)cc(C(=O)NCc3ccco3)c12 the results were Pf gametocyte 56*.
`CCOc1ccc(N2C(=O)CC(N(CCc3ccc(OC)cc3)C(=O)/C=C/C(=O)O)C2=O)cc1` (centres undefined) gave Biofilm kill mix -7 and Pf gametocyte 8.
Cc1cc(F)ccc1NCC(=O)Nc1ccc(Br)cc1C was read as Biofilm kill mix 18 and Pf gametocyte 1.
`COc1ccc(COC(=O)C2=C(C)NC(=O)NC2c2ccccc2)cc1` (centres undefined) gave Pf gametocyte 12.
CCCCNc1c(NC(C)=O)c(=O)oc2ccccc12 was read as Biofilm kill mix 21 and Pf gametocyte -1.
`Cc1noc(C)c1S(=O)(=O)Nc1ccc2c(c1)C(=O)N([C@H](C)CO)C[C@H](C)[C@@H](CN(C)Cc1ccc(C(=O)O)cc1)O2` gave Pf gametocyte 12.
Cc1cc(SCC(=O)N/N=C/c2ccc(O)c(O)c2O)c(C)cc1Br was read as Pf gametocyte 39*.
`Cc1cc(C)nc(SCc2ccc(C(=O)N/N=C/C3CCCCC3)cc2)n1` gave Biofilm kill mix 17 and Pf gametocyte 11.
Cc1ccc(NC(=O)CC2=NC(=O)C(CC(=O)Nc3ccccc3C)S2)cc1 (centres undefined) was read as Biofilm kill mix 14.
For CCOC(=O)/C(N=Nc1c(C)n(C)n(-c2ccccc2)c1=O)=C(\C)O the results were Biofilm kill mix 22 and Pf gametocyte 65*.
For COc1ccc(C2CC(=O)N(CCCN(C)CCc3ccc(OC)c(OC)c3)C2)cc1 (centres undefined) the results were Biofilm kill mix 19.
`COCCNC(=O)C(C(=O)c1ccc(F)cc1)n1cc(C)ccc1=O` (centres undefined) gave Biofilm kill mix 10 and Pf gametocyte 6.
For COCC(=O)Nc1ccc(Br)cc1C the results were Biofilm kill mix 0 and Pf gametocyte 39*.
For CN(C)C(=O)CCCCCCCCC(=O)N(C)C the results were Biofilm kill mix 21 and Pf gametocyte 8.
O=c1c(Cl)c(N2CCCCC2)cnn1-c1nc2ccccc2[nH]1 was read as Pf gametocyte -8.
Screening COc1cc(/C(C)=N/NC(=O)CN2CCN(S(=O)(=O)c3ccc(C)cc3)CC2)ccc1O returned Biofilm kill mix 26 and Pf gametocyte 39*.
CCOC(=O)[C@H]1[C@H]2COc3cc(OC)ccc3[C@@H]2N2C(=O)c3ccc(C)cc3NC(=O)[C@@]12C was read as Pf gametocyte 39*.
Screening Cn1c(N)c(N2CCN(c3ccccc3)CC2)c(=O)[nH]c1=O returned Biofilm kill mix 7.
